{"data": "Measurements of several laboratories", "cell line": "HT-29"}
{"Compound": "CC(=O)c1ccc(/N=N/c2cc(/C=C/C(=O)O)ccc2O)cc1", "assay": "cell growth or viability, MTT", "IC50": "> 50 µM"}
{"Compound": "NCC(=O)Nc1ccc(-n2nc(C(F)(F)F)cc2-c2ccc3c(c2)Nc2ccccc2S3)cc1", "assay": "cell growth or viability, MTT", "setting": "24 h", "IC50": "6.2 µg/mL"}
{"Compound": "CCN(CC)CCNC(=O)c1c(C)[nH]c(/C=C2\\C(=O)Nc3ccc(F)cc32)c1C", "assay": "cell growth or viability", "IC50": "10.1 µM"}
{"Compound": "CC(=O)c1ccc(N=Nc2c(C(=O)O)cc(O)c(O)c2O)cc1", "assay": "cell growth or viability, MTT", "IC50": "14.6 µM"}
{"Compound": "O=C1Nc2ccc(Br)cc2/C1=N/NC(=O)c1cc2ccccc2[nH]1", "assay": "cell growth or viability", "IC50": "21.9 µM"}
{"Compound": "c1csc([I+]c2cccs2)c1", "assay": "cell growth or viability, trypan blue", "setting": "48 h", "IC50": "~2.5 µM"}
{"Compound": "COc1cccc(C(=O)O[C@@H]2CN3Cc4c(cc5c(c4OC)OCO5)[C@@]24C=C[C@H](OC)C[C@@H]34)c1", "assay": "cell growth or viability, WST-1", "IC50": "> 10 µM"}
{"Compound": "CC(C)C[C@H](NC(=O)[C@H](Cc1ccccc1)NC(=O)c1cnccn1)B(O)O", "assay": "cell growth or viability, ATP luminescence", "IC50": "0.0098 µM"}
{"Compound": "C1CCCC1.C1CCCC1.[Cl][W][Cl]", "assay": "cell growth or viability, MTT", "IC50": "10000 µM"}
{"Compound": "NCC(=O)Nc1ccc(-n2nc(C(F)(F)F)cc2-c2ccc3c(ccc4ccccc43)c2)cc1", "assay": "cell growth or viability, MTT", "setting": "24 h", "IC50": "3.6 µg/mL"}
{"Compound": "CC(C)n1c(/C=C/C(O)CC(O)CC(=O)O)c(-c2ccc(F)cc2)c2ccccc21 (centres unmarked)", "assay": "cell growth or viability, SRB", "setting": "72 h", "IC50": "1.67 µg/mL"}
{"Compound": "COc1ccc(-c2cc3nccn3c(Nc3ncccc3C(N)=O)n2)cc1OC", "assay": "IL-8 release", "setting": "24 h", "IC50": "> 2.56 µM"}
{"Compound": "Cc1occc(=O)c1[O-].[Cl-].[W+4].c1cc[cH-]c1.c1cc[cH-]c1", "assay": "cell growth or viability, MTT", "IC50": "540 µM"}
{"Compound": "CN1C(=O)/C(=N\\NC(=O)c2cc3ccccc3[nH]2)c2cc(Br)ccc21", "assay": "cell growth or viability", "IC50": "3.68 µM"}
{"Compound": "CC(=O)c1cccc(N=Nc2c(C(=O)O)cc(O)c(O)c2O)c1", "assay": "cell growth or viability, MTT", "IC50": "10.2 µM"}
{"Compound": "COc1ccc2c(c1)/C(=N/NC(=O)c1cc3ccccc3[nH]1)C(=O)N2", "assay": "cell growth or viability", "IC50": "> 30 µM"}
{"Compound": "C#C[C@@]1(O)[C@@H](CO)O[C@@H](n2ccc(N)nc2=O)[C@@H]1O", "assay": "cell growth or viability, SRB", "setting": "72 h", "IC50": "0.0094 µM"}
{"Compound": "CN1C(=O)/C(=N\\NC(=O)c2cc3ccccc3[nH]2)c2cc(F)ccc21", "assay": "cell growth or viability", "IC50": "8.92 µM"}
{"Compound": "Cc1nc(Nc2ncc(C(=O)Nc3c(C)cccc3Cl)s2)cc(N2CCN(CCO)CC2)n1", "assay": "IL-8 release", "setting": "24 h", "IC50": "> 2.05 µM"}
{"Compound": "O=C1Nc2ccccc2/C1=N/NC(=O)c1cc2ccccc2[nH]1", "assay": "cell growth or viability", "IC50": "19.7 µM"}
{"Compound": "O=C(O)C[C@H](O)C[C@H](O)/C=C/c1c(C2CC2)nc2ccccc2c1-c1ccc(F)cc1", "assay": "cell growth or viability, SRB", "setting": "72 h", "IC50": "0.09 µg/mL"}
{"Compound": "C#C[C@@]1(O)[C@@H](COP(=O)(O)OC[C@H]2O[C@@H](n3cc(F)c(=O)[nH]c3=O)C[C@@H]2O)O[C@@H](n2ccc(N)nc2=O)[C@@H]1O", "assay": "cell growth or viability, SRB", "setting": "72 h", "IC50": "0.0054 µM"}
{"Compound": "CCC[C@H](Nc1nc(-c2ccc(NC(=O)NCC)c(OC)c2)ncc1C)c1cccnc1", "assay": "cell growth or viability, fluorescence", "setting": "72 h", "IC50": "0.0393 µM"}
{"Compound": "COc1c(C)c(OC)c2c(c1C)OC(c1ccccc1)CC2=O (centres unmarked)", "assay": "cell growth or viability, SRB", "setting": "72 h", "IC50": "> 50 µM"}
{"Compound": "CC(=O)c1cccc(/N=N/c2cc(/C=C/C(=O)O)ccc2O)c1", "assay": "cell growth or viability, MTT", "IC50": "> 50 µM"}
{"Compound": "CCOc1cc(OCC)cc(C(=O)O[C@@H]2CN3Cc4c(cc5c(c4OC)OCO5)[C@@]24C=C[C@H](OC)C[C@@H]34)c1", "assay": "cell growth or viability, WST-1", "IC50": "> 10 µM"}
